Experimental findings from ChEMBL document CHEMBL1133105, “Antimalarial, antitrypanosomal, and antileishmanial activities and cytotoxicity of bis(9-amino-6-chloro-2-methoxyacridines): influence of the linker” (J Med Chem, 2000) are described below.

pIC50: −log10 of the molar value.

The test system of assay [1] is Leishmania infantum. Kind of assay: Percentage of activity against Leishmania infantum 6.25 uM. Type of assay: functional. The procedure, abridged:
(§1)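 Starch-stimulated mouse peritoneal macrophages, 30 000/well, infected after 24 h with spleen-derived L. infantum amastigotes (10:1) together with 2-fold drug dilutions (12.5–1.56 µM). Incubated 7 days at 37 °C, 5% CO2. Wright-stained slides scored microscopically as % reduction of total parasite load or of infected macrophages. Uninfected treated cultures judged microscopically for macrophage toxicity.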

Assay [2] deals with Leishmania infantum. Kind of assay: Percentage of activity against Leishmania infantum at 1.56 uM. Type of assay: functional. The procedure, abridged:
as §1

The subject of assay [3] is Leishmania infantum. In words: In Vitro evaluation for the percentage of activity towards Leishmania infantum at 12.5 uM Concentration. Type of assay: functional. The procedure, abridged:
as §1

Assay [4] deals with Leishmania infantum. In words: Percentage of activity against Leishmania infantum at 3.13 uM. Format: functional. The method in brief:
as §1

Assay [5] concerns MRC5. In words: Cytotoxicity on MRC-5 cells at 12.5 uM. Type of assay: functional. Particulars: Homo sapiens. The procedure, abridged: (§2)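 MRC-5 human diploid embryonic lung cells seeded at 5 000/well, washed after 24 h, then given 2-fold drug dilutions (25, 12.5, 6.25, 3.13 µM) in RPMI + 5% FCS, final DMSO below 0.5%. Incubated 7 days at 37 °C, 5% CO2. MTT colorimetric read-out, scored as % reduction of absorbance at 540 nm versus untreated controls.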

For assay [6], the system named is MRC5. In words: Cytotoxicity on MRC-5 cells at 25 uM. Particulars: Homo sapiens. Type of assay: functional. The procedure, abridged: as §2
Assay [7] relates to MRC5. Kind of assay: Cytotoxicity on MRC-5 cells at 3.13 uM. Type of assay: functional. The conditions noted are these: Homo sapiens. The procedure, abridged: as §2
Assay [8] concerns MRC5. In words: Cytotoxicity on MRC-5 cells at 6.25 uM. Type of assay: functional. Particulars: Homo sapiens. The method in brief:
as §2

Assay [9] has as its system Plasmodium falciparum. In words: Parasite growth inhibition against Plasmodium falciparum W2. Type of assay: functional, organism-based. The procedure, abridged: (§3)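 Asynchronous cultures of each strain on human erythrocytes (0.5% parasitemia, 1% final hematocrit) were exposed to serially diluted drug for 24 h at 37 °C. Then 0.5 µCi [3H]hypoxanthine per well was added for 24 h. Incorporation was compared with a drug-free control on the same plate. IC50 was taken from the concentration-response curve as the mean of several independent experiments. DMSO was at most 0.1%.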

In assay [10] the test system is Plasmodium falciparum. Kind of assay: Parasite growth inhibition against Plasmodium falciparum F32A. Type of assay: functional, organism-based. The procedure, abridged:
as §3

Assay [11] deals with Plasmodium falciparum. In words: Parasite growth inhibition against Plasmodium falciparum FCM29. Type of assay: functional, organism-based. The method in brief: as §3
Assay [12] has as its system Plasmodium falciparum. In words: Parasite growth inhibition against Plasmodium falciparum FCR3. Format: functional, organism-based. The procedure, abridged:
as §3

The subject of assay [13] is Plasmodium falciparum. In words: In vitro sensitivity for Plasmodium falciparum FcB1R. Format: functional, organism-based. The procedure, abridged: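 Asynchronous P. falciparum cultures in human erythrocytes (0.5% parasitemia, 1% haematocrit) exposed to serially diluted drug for 24 h at 37 °C. [3H]hypoxanthine (0.5 µCi/well) then added for a further 24 h. Uptake compared with drug-free controls on the same plate. IC50 taken from the concentration–response curve, averaged over independent experiments. DMSO ≤0.1%.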

The test system of assay [14] is Plasmodium falciparum. Kind of assay: Parasite growth inhibition against Plasmodium falciparum GP1. Format: functional, organism-based. The method in brief:
as §3

Assay [15] has as its system Plasmodium falciparum. Kind of assay: Parasite growth inhibition against Plasmodium falciparum K1. Type of assay: functional, organism-based. The procedure, abridged:
as §3

Assay [16] concerns Trypanosoma cruzi. Kind of assay: Percentage of activity against Trypanosoma cruzi at 12.5 uM. Format: functional. The procedure, abridged: (§4)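 Mouse peritoneal macrophages, 30 000/well, infected after 24 h with about 100 000 T. cruzi trypomastigotes per well plus 2-fold drug dilutions (12.5–1.56 µM). Incubated 4 days at 37 °C, 5% CO2. Methanol-fixed, Giemsa-stained and scored microscopically as % reduction of total parasite load (free trypomastigotes plus intracellular amastigotes) versus untreated controls.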

The test system of assay [17] is Trypanosoma cruzi. Kind of assay: Percentage of activity against Trypanosoma cruzi at 3.13 uM. Format: functional. The procedure, abridged: as §4
The subject of assay [18] is Trypanosoma cruzi. In words: Percentage of activity against Trypanosoma cruzi at 6.25 uM Concentration. Type of assay: functional. The procedure, abridged:
as §4

In assay [19] the test system is Trypanosoma brucei. In words: Percentage of activity against Trypanosoma brucei at 6.25 uM. Type of assay: functional. The procedure, abridged: (§5)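 Bloodstream-form T. brucei in HMI-9 medium, 10 000 parasites/well, exposed to 12.5, 6.25, 3.13 and 1.56 µM drug for 4 days. Read-out is % inhibition of parasite multiplication. Macrophage toxicity judged on mouse primary peritoneal macrophages.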

In assay [20] the test system is Trypanosoma brucei. In words: Percentage of activity against Trypanosoma brucei at 12.5 uM. Format: functional. The method in brief: as §5
Assay [21] relates to Trypanosoma brucei. Kind of assay: Percentage of activity against Trypanosoma brucei at 1.56 uM. Format: functional. The method in brief: as §5
Assay [22] relates to Trypanosoma brucei. Kind of assay: Percentage of activity against Trypanosoma brucei at 3.13 uM. Format: functional. The method in brief:
as §5

Assay [23] relates to Plasmodium falciparum. In words: Growth inhibition of chloroquine-sensitive Plasmodium falciparum 3D7.
The test system of assay [24] is Leishmania infantum. Kind of assay: In Vitro evaluation for the percentage of activity towards Leishmania infantum at 3.13 uM Concentration; Toxic upon mouse primary peritoneal macrophages. Format: functional, organism-based. The procedure, abridged:
as §1

In assay [25] the test system is Leishmania infantum. In words: Percentage of activity against Leishmania infantum at 6.25 uM; Toxic upon mouse primary peritoneal macrophages. Format: functional, organism-based. The method in brief: as §1
The test system of assay [26] is Leishmania infantum. Kind of assay: In Vitro evaluation for the percentage of activity towards Leishmania infantum at 1.56 uM Concentration; Toxic upon mouse primary peritoneal macrophages. Format: functional, organism-based. The method in brief:
as §1

The test system of assay [27] is Leishmania infantum. In words: Percentage of activity against Leishmania infantum at 12.5 uM Concentration; Toxic upon mouse primary peritoneal macrophages. Format: functional, organism-based. The method in brief:
as §1

In assay [28] the test system is Trypanosoma cruzi. Kind of assay: Percentage of activity against Trypanosoma cruzi at 1.56 uM. Format: functional. The procedure, abridged:
as §4

Assay [29] relates to Trypanosoma cruzi. Kind of assay: Percentage of activity against Trypanosoma cruzi at 12.5 uM; Toxic upon mouse primary peritoneal macrophages. Format: functional, organism-based. The procedure, abridged: as §4
Assay [30] concerns Trypanosoma cruzi. In words: In Vitro evaluation for the percentage of activity towards Trypanosoma cruzi at 3.13 uM Concentration; Toxic upon mouse primary peritoneal macrophages. Format: functional, organism-based. The procedure, abridged: as §4
In assay [31] the test system is Trypanosoma cruzi. Kind of assay: In Vitro evaluation for the percentage of activity towards Trypanosoma cruzi at 6.25 uM Concentration; Toxic upon mouse primary peritoneal macrophages. Type of assay: functional, organism-based. The procedure, abridged: as §4

Regarding `COc1ccc2nc3cc(Cl)ccc3c(NCCCN3CCN(CCCNc4c5ccc(Cl)cc5nc5ccc(OC)cc45)CC3)c2c1`, the “Antileishmanial activity (% reduction of parasite load)” value with Leishmania infantum [1] and in the assay with Leishmania infantum [2] was 0% throughout. In the assay on Leishmania infantum [3], the “Percent inhibition of Leishmania infantum” value is reported as 0%. For the same molecule, the “Percent antileishmanial activity (reduction of parasite load)” value with Leishmania infantum [4] is 0%. In the assay on MRC5 [5], this molecule came in with a cytotoxicity at 12.5 µM of 0%. Besides, the cytotoxicity at 25 µM in the assay on MRC5 [6] is 0%. Moreover, the cytotoxicity at 3.13 µM with MRC5 [7] was found to be 0%. In the assay on MRC5 [8], the cytotoxicity at 6.25 µM was 0%. Besides, the pIC50 (commonly the IC50 on a negative log10 scale, so that one unit is a factor of ten) in the assay with Plasmodium falciparum [9] was 7.92; in the assay with Plasmodium falciparum [10] it was 8.10; in the assay with Plasmodium falciparum [11], 7.89; in the assay on Plasmodium falciparum [12] it was 7.74; with Plasmodium falciparum [13], 7.77; in the assay on Plasmodium falciparum [14], 7.96. In addition, the pIC50 in the assay with Plasmodium falciparum [15] is 7.80; in the assay on Plasmodium falciparum [23] it was 7.89. For the same molecule, the “T. cruzi parasite load reduction” value in the assay on Trypanosoma cruzi [16] worked out at 0%. For the same molecule, the “Reduction of T. cruzi parasite load” value in the assay on Trypanosoma cruzi [17] and in the assay with Trypanosoma cruzi [18] was 0% throughout. The “Inhibition of parasite multiplication” value came out at 90% in the assay on Trypanosoma brucei [19] and 100% in the assay on Trypanosoma brucei [20]. Further, the “Percent inhibition of parasite multiplication” value in the assay with Trypanosoma brucei [21] came out at 60%. The molecule further showed a Parasite growth inhibition in the assay with Trypanosoma brucei [22] of 80%.
Consider `COc1ccc2nc3cc(Cl)ccc3c(NCCCN(CCCNc3c4ccc(Cl)cc4nc4ccc(OC)cc34)C(=O)CCN3CCCCC3)c2c1`, for which the Cytotoxicity result in the assay with Leishmania infantum [24], with Leishmania infantum [25], in the assay on Leishmania infantum [26], in the assay with Leishmania infantum [27], with Trypanosoma cruzi [29] and in the assay on Trypanosoma cruzi [30] was “Toxic” throughout. Further, the Cytotoxicity result in the assay on Trypanosoma cruzi [31] is “Toxic”. Besides, the cytotoxicity at 12.5 µM in the assay with MRC5 [5] came out at 71%. In the assay on MRC5 [6], this molecule came in with a cytotoxicity at 25 µM of 78%. This molecule also registered a cytotoxicity at 3.13 µM with MRC5 [7] of 42%. This molecule also gave a cytotoxicity at 6.25 µM with MRC5 [8] of 57%. This molecule showed a pIC50 in the assay with Plasmodium falciparum [13] of 7.17. The Parasite load reduction with Trypanosoma cruzi [28] turned out to be 40%. For the same molecule, the “Inhibition of parasite multiplication” value in the assay with Trypanosoma brucei [19] turned out to be 100%. The “Percent inhibition of parasite multiplication” value in the assay with Trypanosoma brucei [21] came to 100%. This molecule gave a Parasite growth inhibition in the assay on Trypanosoma brucei [22] of 100%.
`COc1ccc2nc3cc(Cl)ccc3c(NCCCCNc3c4ccc(Cl)cc4nc4ccc(OC)cc34)c2c1`: the Cytotoxicity entry in the assay on Leishmania infantum [24], in the assay on Leishmania infantum [25], with Leishmania infantum [26], in the assay with Leishmania infantum [27], in the assay with Trypanosoma cruzi [29] and with Trypanosoma cruzi [30] was “Toxic” throughout. In the assay with Trypanosoma cruzi [31], the Cytotoxicity result was “Toxic”. In the assay on MRC5 [5], the cytotoxicity at 12.5 µM is 100%. Besides, the cytotoxicity at 25 µM with MRC5 [6] came out at 100%. In the assay with MRC5 [7], this molecule gave a cytotoxicity at 3.13 µM of 100%. The cytotoxicity at 6.25 µM in the assay with MRC5 [8] amounted to 100%. For the same molecule, the pIC50 in the assay on Plasmodium falciparum [13] was 7.74. Moreover, the Parasite load reduction with Trypanosoma cruzi [28] is reported as 90%. The “Inhibition of parasite multiplication” value in the assay on Trypanosoma brucei [19] and in the assay with Trypanosoma brucei [20] was 100% each time. In addition, the “Percent inhibition of parasite multiplication” value with Trypanosoma brucei [21] is 100%. The Parasite growth inhibition in the assay with Trypanosoma brucei [22] was determined as 100%.
